Screening data deposited in PubChem BioAssay by several laboratories.
TAAR1 antag = human TAAR1 antagonists, primary screen, Fluo-8 calcium fluorescence, CHO RD-HGA16 cells. inhibition, % at 3 µM. 360,000 tested, 1.5% active. Trace amine-associated receptor 1 (Homo sapiens), Q96RJ0. antagonist. AID 624466, 2012;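 active = inhibition above a per-plate cutoff, the mean inhibition of test compounds on that plate plus 3 SD, cut at about 49% in these data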;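 note: 0% = DMSO plus EC80 beta-PEA response and 100% = DMSO alone without agonist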
Target sequence (Q96RJ0 whole entry, looked up): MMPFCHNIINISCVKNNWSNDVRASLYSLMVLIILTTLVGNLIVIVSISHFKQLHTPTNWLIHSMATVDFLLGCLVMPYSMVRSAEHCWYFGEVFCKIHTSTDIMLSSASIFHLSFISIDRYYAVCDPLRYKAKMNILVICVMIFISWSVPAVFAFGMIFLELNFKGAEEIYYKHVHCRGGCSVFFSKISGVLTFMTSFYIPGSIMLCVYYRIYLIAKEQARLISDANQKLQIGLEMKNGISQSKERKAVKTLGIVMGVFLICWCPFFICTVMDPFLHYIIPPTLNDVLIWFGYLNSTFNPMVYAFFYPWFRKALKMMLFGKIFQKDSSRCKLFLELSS
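Assay system: CHO-derived RD-HGA16 cells stably expressing human TAAR1 plus Gα16. Timing: 140 s kinetic read after compound, 140 s after agonist. Technique: kinetic Fluo-8 calcium fluorescence measurement. Measure: % inhibition of agonist calcium response.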
CHO parental Ca = ATP-evoked calcium signal inhibitors, parental CHO, primary screen, counter-screen for OX1R antagonist project, cell-based, fluorescence, Fluo-8 calcium dye; parental CHO-K1, ATP-induced calcium, Fluo-8 fluorescence; inhibition, % at 5.6 µM; 330,000 tested, 0.63% active; AID 463079, 2010;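 active = inhibition above that plate's mean sample inhibition plus 3 SD, cut at about 26% in these data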;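 note: 0% = ATP-challenged DMSO wells and 100% = DMSO wells without ATP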
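Material – parental CHO cells · Reagent – ATP stimulus · Compound – single nominal dose of 5.6 µM per compound · Detection – Fluo-8 fluorescence · Read-out basis – percent inhibition of calcium signal · Controls – ATP-challenged DMSO wells low, unchallenged DMSO wells high · Repeats – no replicates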
TAAR1 ag = human TAAR1 agonists, primary screen, Fluo-8 calcium fluorescence, CHO RD-HGA16 cells; Trace amine-associated receptor 1 (Homo sapiens), Q96RJ0; vehicle wells 0%, saturating PEA agonist 100%; activation, % at 3 µM; 360,000 tested, 0.99% active;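 active = activation above the mean activation of all test compounds in the run plus 3 SD, cut at about 38% in these data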
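Benchmarks: low control DMSO, high control PEA (EC100); System: CHO RD-HGA16 cells carrying human TAAR1 plus Gα16; Detection: Fluo-8 fluorescence, 5 s baseline then 140 s kinetic read; Schedule: 17-24 h plating, Fluo-8 75 min 37 °C, 30 min RT; Read-out basis: % activation from peak over basal fluorescence ratio, DMSO-to-PEA scaled.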
OX1R antag-1 = OX1R (HCRTR1) antagonists, primary screen, fluorescence, CHO/OX1R cells, Fluo-8 calcium, orexin A; Orexin/Hypocretin receptor type 1 (Homo sapiens), O43613; Fluo-8 calcium fluorescence; inhibition, % at 5 µM; 330,000 tested, 0.43% active; AID 434989, 2010;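 active = inhibition above its plate's threshold, mean inhibition of all tested compounds on the plate plus 3 SD, cut at about 37% in these data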;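 note: 0% = orexin A challenge wells and 100% = SB-334867-A antagonist wells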
OX1R antag-2 = antagonists of human orexin 1 receptor (OX1R); Orexin/Hypocretin receptor type 1 (Homo sapiens), O43613; OX1R-expressing cells, FRET antagonist read-out; inhibition, % at 6.6 µM; 330,000 tested, 1.8% active; in the data active = inhibition mostly above about 38%, no sharp cut-off; inactive = mostly below about 40%;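 note: 0% = agonist challenge alone and 100% = reference antagonist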
NTR1 ag = agonists of human NTR1, primary screen, imaging, U2OS cells, beta-arrestin-GFP, high content; Neurotensin receptor type 1 (Homo sapiens), P30989; NTR1-U2OS beta-arrestin-GFP spot imaging, agonist mode; activation, % at 20 µM; 330,000 tested, 0.17% active; AID 493036, 2011;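 active = activation at or above 40% of the spot to cytoplasm intensity ratio, with at least 20 cells analyzed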;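 note: 0% = DMSO without peptide and 100% = 100 nM NTR1 peptide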
Target sequence (P30989 whole entry, looked up): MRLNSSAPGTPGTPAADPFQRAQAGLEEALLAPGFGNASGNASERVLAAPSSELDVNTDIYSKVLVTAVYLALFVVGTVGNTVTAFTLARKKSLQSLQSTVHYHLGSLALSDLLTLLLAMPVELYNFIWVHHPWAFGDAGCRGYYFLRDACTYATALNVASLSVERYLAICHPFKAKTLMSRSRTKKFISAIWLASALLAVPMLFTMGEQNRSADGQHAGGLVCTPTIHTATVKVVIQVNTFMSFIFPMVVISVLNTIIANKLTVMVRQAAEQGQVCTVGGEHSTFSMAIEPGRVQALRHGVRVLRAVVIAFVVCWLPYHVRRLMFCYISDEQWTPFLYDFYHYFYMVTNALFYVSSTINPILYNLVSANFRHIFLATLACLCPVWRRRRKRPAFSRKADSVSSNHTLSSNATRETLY
TAAR1 nonsel count = nonselective antagonists in TAAR1 counter-screen cells, counter-screen for hTAAR1 antagonist project, cell-based, fluorescence, calcium; shares compounds with TAAR1 antag; inhibition, % at 3 µM; 2,400 tested, 77% active; counterscreen cell line, antagonist mode; in the data active = inhibition above about 22%;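 note: CHO-Ga16 host cells stimulated with ATP at an EC80 level; 0% = agonist EC80 plus vehicle and 100% = vehicle without agonist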
TAAR1 antag conf = human TAAR1 antagonists, retest of hits, confirmation, cell-based, fluorescence. shares compounds with TAAR1 antag. TAAR1-expressing cells, fluorescence antagonist read-out. inhibition, % at 3 µM. 2,400 tested, 40% active. AID 651785, 2012; in the data active = inhibition above about 49%;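 note: CHO-Ga16 host cells challenged with agonist PEA near its EC80; 0% = agonist at EC80 plus vehicle and 100% = vehicle with no agonist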
Ga16 ag counter = calcium activation in Ga16-expressing cells, counter-screen for TAAR1 antagonist project, cell-based, fluorescence; shares compounds with TAAR1 antag; agonist counterscreen; activation, % at 3 µM; 2,400 tested, 18% active; in the data active = activation above about 12%;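 note: 0% = vehicle wells and 100% = saturating stimulus response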
TAAR1 ag count = TAAR1 activation by candidate antagonists – cell-based, fluorescence, counter-screen for TAAR1 antagonist project; shares compounds with TAAR1 antag; hTAAR1 cell line, agonist mode; activation, % at 3 µM; 2,400 tested, 2% active; AID 651955, 2012; in the data active = activation above about 37%;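 note: CHO cells stably expressing TAAR1 with calcium dye readout; 0% = DMSO vehicle and 100% = full agonist response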
Starred values were filed as active, the others as inactive; nt = no result shown. Hits are enriched below; roughly 4% of the tested compounds scored in any of these assays.

SMILES | TAAR1 antag | CHO parental Ca | TAAR1 ag | OX1R antag-1 | OX1R antag-2 | NTR1 ag | TAAR1 nonsel count | TAAR1 antag conf | Ga16 ag counter | TAAR1 ag count
CCOC(=O)Cc1csc(NC(=O)c2cc(-c3ccncc3)nc3ccccc23)n1 | 63.6* | -22.3 | 14.0 | -21.5 | 3.2 | -1.5 | 33.3* | 50.1* | 8.8 | 7.2
Cc1ccc(NC(=S)NC(=O)c2ccc(-c3ccc(Cl)cc3)o2)c(O)c1 | -12.6 | -5.0 | 0.6 | -21.4 | 11.1 | 18.0 | nt | nt | nt | nt
COc1cccc(N2CCN(C(=O)CC(C)(C)CC3=NS(=O)(=O)c4ccccc4N3)CC2)c1 | 71.6* | 15.1 | 16.5 | -1.2 | 12.4 | 1.5 | 35.9* | 58.6* | 13.6* | 15.7
CCOc1ccc2[nH]c(C(=O)N/N=C/c3ccc(OC)cc3)cc2c1 | 70.3* | nt | 8.5 | nt | nt | 6.6 | 22.3* | 55.0* | 8.2 | 4.8
Cc1cc(C(=O)COC(=O)Cn2c(C(F)(F)F)nc3ccccc32)c(C)n1Cc1ccco1 | 50.8* | -31.9 | 9.9 | -27.4 | 11.7 | 1.4 | 17.1 | 26.0 | 10.5 | 13.4
Cc1ccccc1-c1ccc2c(c1)[C@@H]1C[C@H](N(C)CC3CCCCC3)[C@H]([C@H](C)O)CN1CC2 | -16.8 | nt | 4.0 | nt | nt | nt | nt | nt | nt | nt
CCc1c(-c2ccc(F)cc2F)ncn1CCc1ccccc1OC | 0.6 | nt | 14.9 | nt | nt | nt | nt | nt | nt | nt
O=C(CSc1nnc(C2CCCCC2)o1)Nc1ccccc1Cl | -15.2 | -7.9 | 0.7 | -14.6 | 13.3 | 1.1 | nt | nt | nt | nt
Cc1ccc(-c2nc(N/N=C/c3ccncc3)c3ccccc3n2)cc1 | 56.6* | -8.4 | 11.0 | -19.9 | -1.5 | 4.9 | 27.2* | 44.2 | 4.3 | 1.4
COc1ccc(SCC(=O)Nc2ccc(N3CCN(C)CC3)c(F)c2)cc1 | 2.0 | 6.5 | 25.2 | -9.0 | 10.6 | -0.3 | nt | nt | nt | nt
O=C(Nc1ccc2c(c1)C(=O)OC2)c1ccccc1Cl | 10.1 | 8.2 | -3.0 | 2.9 | 8.0 | -0.3 | nt | nt | nt | nt
COc1cc(OC)c(OC)cc1CNC(=O)c1cc(S(=O)(=O)N(C)c2ccccc2OC)ccc1C | 27.6 | nt | 7.9 | nt | nt | nt | nt | nt | nt | nt
CCN(C[C@H]1N[C@@](C)(C(=O)OC)[C@H]2C(=O)N(C)C(=O)[C@@H]12)C(=O)Nc1ccc(C(F)(F)F)cc1 | -7.8 | -7.7 | 0.9 | -10.7 | 0.4 | -1.2 | nt | nt | nt | nt
COc1ccc(-n2nc(C(=O)NCC(=O)N3CCC(C)CC3)c3ccccc3c2=O)cc1Cl | 48.6* | -23.2 | 3.4 | -125.3 | 15.1 | 3.2 | 17.3 | 34.7 | 5.4 | 1.5
N#Cc1cc2c(=O)n3ccccc3nc2n(-c2ccc(Cl)cc2)c1=O | 0.4 | -8.6 | 5.0 | -11.7 | 48.8 | 1.6 | nt | nt | nt | nt
Oc1ccccc1OCCOc1ccccc1OCCOc1ccccc1O | 79.3* | 13.0 | 10.2 | 20.0 | 16.4 | 1.6 | 34.8* | 55.2* | 9.4 | 8.6
Cc1ccc(CNC(=O)c2cc(-c3ccccc3C)nn2CC2CC(c3cccnc3)=NO2)cc1 (stereo unspecified) | 63.9* | -10.7 | 12.1 | -15.5 | -0.7 | -1.0 | 26.4* | 34.4 | 5.5 | 9.5
CN1CCN(S(=O)(=O)c2cccc(C(=O)Nc3ccc(Br)cc3Br)c2)CC1 | -12.2 | -22.9 | 5.5 | -20.8 | 13.2 | -0.7 | nt | nt | nt | nt
COCC1CN(CCc2ccc(F)cc2)S(=O)(=O)c2c(OCCN3C(=O)[C@@H]4[C@H](C3=O)[C@@H]3C=C[C@H]4C3)cccc2O1 (stereo partly specified) | 63.0* | nt | 17.8 | nt | nt | nt | 36.4* | 58.2* | 9.2 | 12.1
NC(=O)c1nsc(C(=O)N(c2cccc(O)c2)C(C(=O)NC2CCCC2)c2ccc(Cl)cc2)c1N (stereo unspecified) | 66.4* | -1.8 | 0.3 | 2.9 | -2.4 | 7.1 | 24.9* | 53.0* | 5.8 | 11.5
Cc1cc(=O)[nH]c(SCC(=O)N2CCCC2)n1 | -11.2 | -1.4 | 2.2 | -11.0 | 2.2 | -0.4 | nt | nt | nt | nt
CCOc1ccc(NC(=O)c2ccc(NC(=O)c3ccc(CN4CCOCC4)cc3)cc2)cc1 | 60.6* | -6.2 | 11.9 | -3.0 | 7.6 | -0.9 | 29.3* | 47.4 | 6.6 | 9.7
COc1cccc(CN2C(=O)[C@H]3Cc4c([nH]c5ccccc45)C(C)(C)N3C2=O)c1 | 61.4* | -9.2 | 17.2 | -26.3 | 12.4 | 14.1 | 25.4* | 41.5 | 8.8 | 9.7
CCn1c(SCC(=O)NCCCN2CCCC2=O)nnc1-c1cccc(C)c1 | -26.1 | nt | 1.3 | nt | nt | 1.3 | nt | nt | nt | nt
O=C(Cc1csc(NC(=O)Nc2cccc(Cl)c2)n1)NCc1ccccn1 | 64.7* | -22.3 | 14.0 | -30.3 | 4.1 | -0.3 | 29.1* | 39.6 | 10.3 | 17.3
COc1ccc(NS(=O)(=O)c2cn(C)cn2)cc1OC | -12.4 | 0.0 | 2.7 | 2.7 | 7.3 | -0.3 | nt | nt | nt | nt
Cc1cc(C(=O)OC(C)C(=O)Nc2nc(-c3ccccc3)cs2)c(C)o1 (stereo unspecified) | -3.2 | -2.8 | -2.0 | 3.2 | 24.8 | 1.2 | nt | nt | nt | nt
CC(C)(C)OC(=O)NCCCC[C@H](NC(=O)c1nc[nH]c1C(=O)N1CCN(C(=O)OC(C)(C)C)CC1)C(=O)OC(C)(C)C | 50.0* | -16.9 | 14.3 | -39.4 | -0.6 | 4.1 | 16.9 | 38.8 | 5.9 | 7.8
O=C(CSc1ccc([N+](=O)[O-])cc1)NCC1CCCCC1 | 104.7* | -7.9 | 15.8 | -9.6 | 25.5 | 0.8 | 8.9 | 11.2 | 2.3 | 2.4
Cc1nc(-c2ccc(S(=O)(=O)Oc3ccccc3Cl)s2)cs1 | 78.7* | 57.5* | 8.7 | 9.5 | 5.6 | 15.8 | 28.1* | 49.1* | 2.3 | 3.2
